Measured values as given in ChEMBL document CHEMBL4765345, “Design, synthesis, and biological evaluation of dual targeting inhibitors of histone deacetylase 6/8 and bromodomain BRPF1” (Eur J Med Chem, 2020).

Experiments:
Histone deacetylase 1 = Histone deacetylase 1 (Homo sapiens, UniProt Q13547); test: Inhibition of recombinant human HDAC1 at 10 uM using Z-(Ac)Lys-AMC as substrate after 90 mins by fluorescence based micro plate assay
Procedure, shortened: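 Recombinant human HDAC1 or HDAC6 incubated 90 min at 37 °C with 10.5 μM ZMAL (Z-(Ac)Lys-AMC) and increasing inhibitor concentrations, using a homogeneous fluorescence assay. Fluorescence read at Ex 390/Em 460 nm.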

Peregrin = target: T1, Peregrin (Homo sapiens, UniProt P55201); test: Binding affinity to BRPF1 (unknown origin) by Isothermal titration calorimetry; conditions: read-out: Kd
T1 sequence (P55201 whole entry): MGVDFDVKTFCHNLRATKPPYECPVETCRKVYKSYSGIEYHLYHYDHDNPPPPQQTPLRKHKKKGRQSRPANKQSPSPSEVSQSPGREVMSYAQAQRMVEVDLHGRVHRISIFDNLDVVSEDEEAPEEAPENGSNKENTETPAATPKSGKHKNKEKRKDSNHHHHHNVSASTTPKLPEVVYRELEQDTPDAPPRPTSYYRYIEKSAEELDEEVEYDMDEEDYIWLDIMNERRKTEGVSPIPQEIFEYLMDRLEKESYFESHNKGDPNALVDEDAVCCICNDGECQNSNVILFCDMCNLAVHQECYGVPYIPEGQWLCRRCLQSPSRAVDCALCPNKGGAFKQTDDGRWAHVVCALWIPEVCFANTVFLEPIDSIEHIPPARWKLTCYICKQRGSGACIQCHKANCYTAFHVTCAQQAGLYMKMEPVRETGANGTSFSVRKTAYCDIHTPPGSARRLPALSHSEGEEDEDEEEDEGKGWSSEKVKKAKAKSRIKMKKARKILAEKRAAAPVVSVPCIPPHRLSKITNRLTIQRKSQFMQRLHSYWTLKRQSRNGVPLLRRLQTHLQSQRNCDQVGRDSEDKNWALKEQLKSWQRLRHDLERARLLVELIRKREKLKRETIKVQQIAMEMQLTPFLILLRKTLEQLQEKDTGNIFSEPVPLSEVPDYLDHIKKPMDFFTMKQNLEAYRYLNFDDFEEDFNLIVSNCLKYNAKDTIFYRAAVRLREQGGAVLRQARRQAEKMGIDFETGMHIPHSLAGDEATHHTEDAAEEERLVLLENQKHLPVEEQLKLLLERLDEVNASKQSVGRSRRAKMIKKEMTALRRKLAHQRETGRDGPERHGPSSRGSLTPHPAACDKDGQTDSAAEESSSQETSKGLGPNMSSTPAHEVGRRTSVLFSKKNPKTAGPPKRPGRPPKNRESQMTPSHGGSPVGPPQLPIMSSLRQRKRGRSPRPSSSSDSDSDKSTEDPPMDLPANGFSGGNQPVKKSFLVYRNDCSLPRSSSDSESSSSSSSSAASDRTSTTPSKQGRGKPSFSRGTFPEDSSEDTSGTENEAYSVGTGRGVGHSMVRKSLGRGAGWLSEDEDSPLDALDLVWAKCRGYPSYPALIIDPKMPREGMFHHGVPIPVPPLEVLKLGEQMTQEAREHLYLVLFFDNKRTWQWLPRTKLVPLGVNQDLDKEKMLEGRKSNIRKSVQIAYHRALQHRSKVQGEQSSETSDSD
Procedure, shortened: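 Isothermal titration calorimetry with recombinant BRPF1 (200–400 μM) in the injection syringe titrated into ligand (20–40 μM) in the sample cell. Kd was fitted from the titrations and reported with its P99 interval.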

HEK293 = test: Cytotoxicity against human HEK293 assessed as reduction in cell viability incubated for 24 hrs by AlamarBlue assay; format: cell-based; conditions: hek293, 24 h
Procedure, shortened: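 HEK293 cells were grown at 37 °C under 5% CO2 in DMEM with 10% FCS and 5 mM glutamine and seeded at 1.5 x 10³ cells per well. Compound at 50 μM was added at once. After 24 h AlamarBlue was added for another 21 h, and fluorescence was read at Ex 560/Em 590 nm. Triplicates over three independent experiments.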

THP-1 = test: Antiproliferative activity against human THP-1 assessed as reduction in cell growth at 4 uM by CellTiter-non radioactive cell proliferation assay; format: functional
HL-60 [1] = test: Antiproliferative activity against human HL60 assessed as reduction in cell growth at 100 uM by CellTiter-non radioactive cell proliferation assay; format: functional
HL-60 [2] = test: Antiproliferative activity against human HL60 assessed as reduction in cell growth at 20 uM by CellTiter-non radioactive cell proliferation assay; format: functional

Sequence of Histone deacetylase 1 (Q13547 whole entry): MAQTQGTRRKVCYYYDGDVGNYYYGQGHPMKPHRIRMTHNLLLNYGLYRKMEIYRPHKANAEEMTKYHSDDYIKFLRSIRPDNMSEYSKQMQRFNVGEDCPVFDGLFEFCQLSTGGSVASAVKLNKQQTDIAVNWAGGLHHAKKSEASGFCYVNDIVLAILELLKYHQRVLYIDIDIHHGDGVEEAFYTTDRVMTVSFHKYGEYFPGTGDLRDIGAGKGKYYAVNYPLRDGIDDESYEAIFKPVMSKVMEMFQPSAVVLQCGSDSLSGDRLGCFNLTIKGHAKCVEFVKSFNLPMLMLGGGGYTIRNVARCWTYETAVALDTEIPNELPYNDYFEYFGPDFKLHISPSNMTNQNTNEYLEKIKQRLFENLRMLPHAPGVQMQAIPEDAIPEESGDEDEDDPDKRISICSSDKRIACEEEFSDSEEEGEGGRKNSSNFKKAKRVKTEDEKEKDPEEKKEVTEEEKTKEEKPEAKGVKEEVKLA

inhibition (Histone deacetylase 1): 38% | Kd (Peregrin): 67 nM
SMILES: COc1ccc(C(=O)NO)cc1S(=O)(=O)Nc1ccc2c(c1)cc(C)c(=O)n2C
Activity (HEK293): Non-Toxic | inhibition at 4 µM (THP-1): 0% | inhibition at 100 µM (HL-60 [1]): 39% | inhibition at 20 µM (HL-60 [2]): 10%
